Hits are enriched below; roughly 1.4% of the tested compounds scored in any of these assays.
PG9 Ab binder = small molecules binding HIV-1 gp120 antibody PG9. TR-FRET gp120-PG9 antibody binding. inhibition, % at 6.7 µM. actives 0.43% (n = 360,000). AID 624416; in the data active means inhibition above about 8.5%
NR1D1 modulator = modulators of human Rev-erb alpha DNA binding; actives 0.79% (n = 370,000); P20393; activity, % at 10 µM; Rev-erbα–FITC-DNA binding, fluorescence polarization, 90 min;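 active means activity above about 14%, limit read from the data; passing the limit was not always enough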;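 further: 0% = DMSO wells with 35 nM protein and 100% = DMSO wells with 750 nM protein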
NR2E3 ag-1 = activates human NR2E3 receptor | actives 0.35% (n = 360,000) | inhibition of corepressor binding, % at 3.98 µM | CHO-S Gal4-NCOR/VP16-NR2E3 two-hybrid, luciferase | AID 602229 | Q9Y5X4;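 active means inhibition above the mean of all tested compounds plus 3 SD, cut at about 70% in these data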;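 further: 0% = DMSO with NR2E3 transfected cells and 100% = cells lacking NR2E3 construct; higher means lower luciferase signal from less NR2E3 corepressor binding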
Target sequence (Q9Y5X4 whole entry, looked up, the tested form may be a part): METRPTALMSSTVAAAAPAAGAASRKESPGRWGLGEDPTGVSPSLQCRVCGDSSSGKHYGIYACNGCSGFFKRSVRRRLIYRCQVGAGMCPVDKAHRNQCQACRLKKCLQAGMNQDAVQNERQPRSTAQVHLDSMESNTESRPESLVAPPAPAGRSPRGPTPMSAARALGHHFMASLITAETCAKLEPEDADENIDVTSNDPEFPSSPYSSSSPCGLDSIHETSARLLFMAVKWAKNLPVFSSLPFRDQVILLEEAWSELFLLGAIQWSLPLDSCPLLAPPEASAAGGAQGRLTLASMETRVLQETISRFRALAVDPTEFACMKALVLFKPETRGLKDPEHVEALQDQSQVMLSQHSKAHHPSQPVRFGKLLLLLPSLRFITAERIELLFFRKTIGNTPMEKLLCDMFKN
NR2E3 ag-2 = activates human photoreceptor nuclear receptor NR2E3; Q9Y5X4; GST-NR2E3/biotin-RetCOR TR-FRET, 1536-well; inhibition of corepressor binding, % at 4.78 µM; actives 0.12% (n = 320,000); AID 2300;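 active means percent inhibition above the cutoff of mean plus 3 SD of all tested compounds, set per screening campaign, cut at about 20% in these data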;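 further: 0% = DMSO wells and 100% = biotin wells as full block of FRET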
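Material: NR2E3–RetCOR corepressor complex | Quantity: 1.35 nM GST-tagged NR2E3 final | Schedule: 5 h at 4 °C | Replication: Singlicate compound wells | Reagent: RetCOR corepressor, biotinylated, 7 nM | Controls: Biotin wells as high control, 0.6% DMSO wells as low control | Signal: TR-FRET, Eu(K)-anti-GST donor, streptavidin-D2 acceptor, ex 340, em 617/671 nm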
PG9 bind confirm = PG9 antibody binding, confirmed; shares compounds with PG9 Ab binder; TR-FRET PG9 antibody binding, biochemical; inhibition, % at 6.7 µM; actives 90% (n = 1,500); AID 651571; in the data active means inhibition above about 9%
PGV04 Ab binding = PGV04 control antibody binding, counter-screen | AID 651604 | TR-FRET PGV04 antibody-gp120 binding, biochemical | shares compounds with PG9 Ab binder | actives 95% (n = 1,500) | inhibition, % at 6.7 µM; in the data active means inhibition above about 9.5%
PG9 bind DR = small molecules binding HIV-1 gp120 antibody PG9; shares compounds with PG9 Ab binder; TR-FRET PG9 antibody-gp120 binding inhibition; IC50, µM; 95 tested, under 10 active; in the data active means IC50 below about 10 µM
PGV04 DR counter = counter-screen for PG9 binders: binding to control antibody PGV04. shares compounds with PG9 Ab binder. TR-FRET binding to control antibody PGV04. IC50, µM. actives 20% (n = 95)
PG126 binding DR = counter-screen for PG9 binders: binding to control antibody PG126; shares compounds with PG9 Ab binder; TR-FRET binding to antibody PG126, counterscreen; IC50, µM; actives 20% (n = 95); AID 651939
NR1D1 mod conf = confirmation of modulators of human Rev-erb alpha DNA binding; AID 1259319; activation, % at 25 µM; Rev-erb alpha FITC-DNA binding, fluorescence polarization, 90 min; actives 61% (n = 3,000); shares compounds with NR1D1 modulator;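 active means activation at or above a set limit, or at least 3 SD above the negative control mean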;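 further: 0% = 35 nM protein with DMSO and 100% = 750 nM protein high control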
RORg counter = affects RORgamma DNA binding in a Rev-erb alpha counter-screen; shares compounds with NR1D1 modulator; purified RORgamma protein-FITC-DNA binding, fluorescence polarization; AID 1259320; actives 8% (n = 910); IC50, µM;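 active means Compounds whose fitted half-maximal concentration for disrupting protein-DNA binding is below 10 micromolar; the record names Rev-erb in its text, so the target is in doubt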
Active calls of the source: *; i = inactive; / = no result shown. Unless noted, no stated cut-off is given here; in the data, active means IC50 below about 9 µM; inactive means the rest.

SMILES	PG9 Ab binder	NR1D1 modulator	NR2E3 ag-1	NR2E3 ag-2	PG9 bind confirm	PGV04 Ab binding	NR1D1 mod conf	others
O=C(COC(=O)c1n[nH]c2ccccc12)NC(=O)NC12CC3CC(CC(C3)C1)C2	18*	17*	-24	11	22*	31*	31*
CCC(=O)c1cn(CC(=O)Nc2ccc(C)cc2C)c2ccccc12	12*	36*	14	-1	12*	18*	40*	RORg counter=9.8*
CCCCC1=CC2=C(c3ccco3)C(=O)C(C)(OC(=O)c3ccc(OC)cc3)C(=O)C2=CN1CCOC (stereo not drawn)	1	-4	1	0	/	/	/
COc1ccc(NC(=O)c2sc3cc(C(F)(F)F)cnc3c2-c2cccs2)cc1	9.6*	112*	2	0	18*	71*	73*	RORg counter=>40
COC(=O)c1sc(NC(=O)c2c(OC)cccc2OC)c(C#N)c1C	14*	26*	-11	6	20*	29*	29*
COc1ccc(NC(=O)c2sc(=O)n(Cc3ccc(SC)cc3)c2C)cc1OC	-2	-2	-28	/	/	/	/
NC(=O)c1nsc(C(=O)N(c2ccccc2)C(C(=O)NCc2ccc(F)cc2)c2ccc(O)cc2)c1N (stereo not drawn)	9.9*	20*	12	6	4	9.8*	12
COc1cccc(OC)c1C(=O)Nc1ccc(C(=O)NCc2ccccc2)cc1	9.6*	-4	-6	3	12*	17*	/
Cn1c2ccccc2c(=O)c2ccc(C#Cc3ccccn3)cc21	50*	-10	/	-69	57*	79*	/
O=C(OCc1ccccc1)c1cccnc1	/	-4	/	/	/	/	/
Cc1ccccc1C(=O)Nc1nnc(S(=O)(=O)N2CCCCC2)s1	24*	-4	-11	11	32*	40*	/
Cc1cccc2cc(COC(=O)COc3ccccc3)c(=O)[nH]c12	26*	31*	-5	5	31*	41*	21*
CCOc1cc2[nH]c(=S)n(Cc3ccc(C(=O)NCCCOC)cc3)c(=O)c2cc1OCC	23*	13	-14	-1	8	13*	/
Cc1ccccc1Nc1nn2c(=O)c3ccccc3nc2s1	36*	37*	-70	0	31*	47*	19*
Cc1ccc(-c2c(C(=O)Nc3ccccc3C)c(C)[nH]c(=S)c2C#N)o1	15*	5	-33	9	11*	11*	/
CC(=O)c1nn(-c2ccccc2)cc1C(=O)c1cccc(Br)c1	0	-2	-7	1	/	/	/
N#Cc1cc2c(nc1SCc1ccccc1)CCCC2	36*	28*	0	0	44*	76*	21*
C[C@H](NC(=O)c1ncn2c1c(=O)[nH]c1ccc(Br)cc12)c1ccccc1	20*	133*	-17	/	43*	52*	24*
COc1ccc(CNC(=O)C(=O)NCC2OCCN2S(=O)(=O)c2ccc(F)cc2)cc1 (stereo not drawn)	-3	-5	19	0	/	/	/
CCS(=O)(=O)N1CCN(c2ncnc3sc(C)c(C)c23)CC1	0	-1	7	2	/	/	/
C=CCn1c(NC(=O)c2ccc(C)cc2)nc2ccccc21	40*	27*	-16	-1	26*	40*	-1
COc1ccc(-c2nnc(NC(=O)C(C)C)s2)c(OC)c1	12*	38*	2	12	20*	30*	28*	RORg counter=>40
COC(=O)[C@]12C[C@H](CC(=O)N3CCSCC3)C(=O)N(Cc3ccco3)C1=C[C@H](C1CCCC1)O[C@@H]2C	/	-3	/	/	/	/	/
CC(COc1cc(F)cc(C#N)c1)CN1CCC(C(O)(c2ccccc2)c2ccccc2)CC1 (stereo not drawn)	/	-1	/	/	/	/	/
Cc1nc(SCC(=O)Nc2cc(C)on2)c2c(=O)n(C)c(=O)n(C)c2n1	2	6	6	0	/	/	/
SMILES	PG9 Ab binder	NR1D1 modulator	NR2E3 ag-1	NR2E3 ag-2	PG9 bind confirm	PGV04 Ab binding	NR1D1 mod conf	others
Cn1c2ccccc2c(=O)c2cc(C#Cc3ccccn3)ccc21	1	0	-126	6	/	/	/
O=[N+]([O-])c1ccc(S(=O)(=O)Nc2nc(-c3ccccc3)cs2)cc1	0	2	24	3	/	/	/
COc1cc2cc(C#N)c(SCC(=O)Nc3cc(C)on3)nc2cc1OC	46*	113*	13	5	49*	69*	75*	RORg counter=>40
Cc1nc2ccc(S(=O)(=O)Nc3cc(-c4nc5cccnc5s4)ccc3C)cc2s1	-1	10	-58	0	/	/	/
COCCN(Cc1cc2cc(C)ccc2n2nnnc12)C(=S)Nc1ccc(OC)cc1	0	-2	-8	/	/	/	/
COc1ccc(-n2c(SCC(=O)NCCC(C)C)nc3ccsc3c2=O)cc1	2	2	-9	0	/	/	/
COC(=O)c1ccccc1NC(=O)c1cccc(NC(=O)CSCc2ccccc2)c1C	33*	15	24	4	28*	43*	/
COc1ccc(Br)cc1-c1nc2c(c(=O)[nH]c(=O)n2Cc2ccccc2)n1C	45*	92*	-19	1	69*	20*	52*	PG9 bind DR=9.5*;PGV04 DR counter=5.1*;PG126 binding DR=5.7*;RORg counter=>40
CC1CCN(C(=O)c2ccc(N3C(=O)C4CCC(C)CC4C3=O)cc2)CC1 (stereo not drawn)	1	3	-15	0	/	/	/
CCSc1nnc(NC(=O)COc2ccc3ccccc3c2)s1	14*	9	8	5	20*	35*	/
